Screens from PubChem BioAssay.
DAX1 inh-1 = inhibitors of human orphan nuclear receptor DAX1 (NR0B1). P51843. inhibition, % at 6.75 µM. 340,000 tested, 0.99% active. HEK293 Gal4-DAX1 luciferase reporter, luminescence. AID 504766;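 active = inhibition above the mean over all tested compounds plus 3 SD, cut at about 4.2% in these data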;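 note: 0% = DAX1-transfected cells with DMSO and 100% = empty-vector control cells with DMSO; inhibition shows as a rise in luminescence from relieved DAX1 repression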
Target sequence (P51843 207-470 limits assumed): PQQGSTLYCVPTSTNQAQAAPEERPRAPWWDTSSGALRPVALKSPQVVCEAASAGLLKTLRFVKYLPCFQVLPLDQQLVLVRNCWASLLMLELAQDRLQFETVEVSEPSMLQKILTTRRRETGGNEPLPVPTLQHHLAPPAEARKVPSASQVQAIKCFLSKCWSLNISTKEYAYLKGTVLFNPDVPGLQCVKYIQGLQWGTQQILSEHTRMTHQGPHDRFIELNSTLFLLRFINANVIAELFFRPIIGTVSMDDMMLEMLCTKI
NR2E3 ag-1 = agonists of human NR2E3 nuclear receptor | Q9Y5X4 | CHO-S Gal4-NCOR/VP16-NR2E3 two-hybrid, luciferase | inhibition of corepressor binding, % at 3.98 µM | 360,000 tested, 0.35% active;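 active = inhibition above the mean of all tested compounds plus 3 SD, cut at about 70% in these data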;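 note: 0% = DMSO with NR2E3 transfected cells and 100% = cells lacking NR2E3 construct; higher means lower luciferase signal from less NR2E3 corepressor binding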
NR2E3 ag-2 = agonists of human nuclear receptor NR2E3; Q9Y5X4; GST-NR2E3/biotin-RetCOR TR-FRET, 1536-well; inhibition of corepressor binding, % at 4.78 µM; 320,000 tested, 0.12% active;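 active = percent inhibition above the cutoff of mean plus 3 SD of all tested compounds, set per screening campaign, cut at about 20% in these data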;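 note: 0% = DMSO wells and 100% = biotin wells as full block of FRET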
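Material: NR2E3–RetCOR corepressor complex | Quantity: 1.35 nM GST-tagged NR2E3 final | Schedule: 5 h at 4 °C | Replication: Singlicate compound wells | Reagent: RetCOR corepressor, biotinylated, 7 nM | Controls: Biotin wells as high control, 0.6% DMSO wells as low control | Signal: TR-FRET, Eu(K)-anti-GST donor, streptavidin-D2 acceptor, ex 340, em 617/671 nm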
DAX1 inh-2 = DAX1 (NR0B1) inhibition, primary screen; HEK293T StAR-luciferase reporter, SF-1/DAX-1 repression relief; inhibition, % at 6.8 µM; 370,000 tested, 1.1% active;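 active = inhibition above the mean over all tested compounds plus 3 SD, cut at about 3.6% in these data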;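 note: 0% = DAX-1 cells with DMSO and 100% = cells lacking DAX-1 with DMSO; higher inhibition means more luminescence from relief of DAX-1 repression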
JMJD2C inh = inhibitors of human GASC-1 (JMJD2C) demethylase; Q9H3R0; GST-JMJD2C(1-420) H3K9me3 demethylation, DELFIA europium; inhibition, % at 2.35 µM; 330,000 tested, 0.069% active; AID 2099;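 active = more than half of a compound's replicate wells show inhibition beyond 50%, single wells judged on their own value; inconclusive = some, but no more than half, of replicates pass 50% inhibition; inactive = no replicate passes 50% inhibition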;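 note: signal counts dimethyl H3K9 product captured on neutravidin plate; 0% = median of DMSO wells and 100% = 0.3 times that DMSO median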
SMARCA2 activ = activators of SMARCA2 function; MG213 cells, MMTV-luciferase reporter, dexamethasone, overnight; activation, % at 9.1 µM; 370,000 tested, 1% active; AID 652017; in the data active = activation above about 7.8%;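 note: 0% = vehicle wells and 100% = reference activator wells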
* marks the source's active call; other numbers are inactive results; ? = inconclusive; · = no result given. Only some compounds are listed: those with a hit (about 3.2% of all), similar ones and a draw of the others.

SMILES	DAX1 inh-1	NR2E3 ag-1	NR2E3 ag-2	DAX1 inh-2	JMJD2C inh	SMARCA2 activ
Cc1occc1C(=O)N/N=C/C=C/c1ccccc1	4	-101	-2	4	-18	7.9*
CCC1(c2ccc(F)cc2)NC(=O)N(CC(=O)Nc2ccc(-c3nc4ccc(C)cc4s3)cc2)C1=O (stereo not drawn)	1	-132	-2	3.8*	1	0
Oc1c(N=NC(=S)Nc2ccccc2F)c2ccccc2n1Cc1ccccc1	0	-23	1	0	-3	-1
Cn1c(=O)c(/C=C/c2ccccc2)nc2ccccc21	3	-135	-1	4.2*	-12	5
COC(=O)C(=Cc1ccc(-c2ccsc2C(=O)OC)o1)C(=O)OC	0	0	-1	0	3	7.9*
O=C(Nc1ccc(S(=O)(=O)N2CCCC2)cc1)c1cc(=O)c2ccccc2o1	4.3*	-23	-1	1	-3	-1
COc1ccc(C2C(C(=O)N3CCCCC3C)CC(=O)N2c2ccc(OC)cc2)cc1 (stereo not drawn)	·	·	·	0	·	0
C=CCSC1=N/C(=C\c2cccnc2)C(=O)N1c1ccc(OC)cc1	-1	4	-1	-1	-5	-3
CCc1ccc(OCC(=O)Nc2nnc(-c3ccco3)s2)cc1	0	-10	-1	4.4*	0	1
COc1ccc(-n2ncc(N(C)n3cccc3)c(Cl)c2=O)cc1	2	-147	0	3.9*	-5	6
O=C(NCCc1ccccc1)OCc1cn(-c2ccc(Cl)cc2)nn1	·	·	·	2	·	-1
Cc1cc2nn(-c3cccc4ccccc34)nc2cc1N	0	-28	1	0	16	1
CC1Cn2c(COc3ccccc3)nnc2S1 (stereo not drawn)	3	-27	1	0	-8	0
O=Cc1ccc(OCc2cccc(C(F)(F)F)c2)cc1O	7.2*	-14	1	-1	11	-3
COC(=O)N1CCCCC1c1cc(C(=O)Nc2ccc3c(c2)OCO3)no1 (stereo not drawn)	·	-31	·	0	·	-1
COC(=O)C1CN(Cc2cn(Cc3ccccc3)nn2)CCS(=O)(=O)N1Cc1ccccc1 (stereo not drawn)	·	·	·	0	·	-1
COc1ccc(/C=C/C(=O)c2ccccc2)c(OC)c1	4	-65	1	2	-3	7
CCOC(=O)[C@]12CCCCC/C=C\1N(CCc1ccc(Cl)cc1)C(=O)[C@H]2CC(=O)NCCCN1CCCC1=O	·	·	·	-1	·	-2
O=C(N[C@H]1C[C@@H]2O[C@@H](CO)CC[C@@H]2O[C@@H]1CCc1ccc(-c2cccnc2)cc1)c1cccc(F)c1	·	·	·	0	·	-1
Cc1ccc(N(CCC#N)C(=O)CSc2nc3ccccc3c(=O)[nH]2)cc1	0	13	3	3.7*	6	0
COc1ccc(CCN2CC(C(=O)Nc3ccccc3F)CC2=O)cc1OC (stereo not drawn)	4.6*	-8	-1	-1	1	0
Cc1ccc2nc(C3CCCCC3)[nH]c2c1	4.7*	-91	-1	2	5	6
O=C(c1cc(F)cc(F)c1)N1CCCC(c2nc(-c3cccs3)no2)C1 (stereo not drawn)	·	·	·	0	·	-3
Cc1ccc(-c2c[n+](CC(=O)Nc3ccccc3C)c3n2CCC3)cc1	4.3*	15	-3	0	·	-3
CSc1ccc(C=NNc2ccc(S(=O)(=O)Nc3ccccc3C(=O)O)cc2[N+](=O)[O-])cc1	0	-18	·	0	103*	-4
SMILES	DAX1 inh-1	NR2E3 ag-1	NR2E3 ag-2	DAX1 inh-2	JMJD2C inh	SMARCA2 activ
Cc1ccc(CN2CCCCC(NC(=O)Nc3ccccc3-c3ccccc3)C2=O)cc1 (stereo not drawn)	·	·	·	-2	·	-4
Cc1nn(-c2ccccc2)c2sc(C(=O)NC3CCCc4ccccc43)cc12 (stereo not drawn)	·	·	·	1	·	-5
CC(=O)Nc1ccc(S(=O)(=O)N[C@@H](C)C(=O)OCC(=O)c2ccc(Br)s2)cc1	8.1*	-2	·	1	·	-1
CS(=O)(=O)N1CCc2cc(S(=O)(=O)NCCNS(=O)(=O)c3ccc4c(c3)CCN4S(C)(=O)=O)ccc21	0	5	-4	0	-4	-2
CCCCCCN1CCS(=O)(=O)N(Cc2ccc(F)cc2)C(C(=O)OC)C1 (stereo not drawn)	·	·	·	-1	·	-2
CCOC(=O)c1c(N)sc(C(=O)Nc2ccccc2)c1C	-1	-97	0	3	-3	4
O=Nc1c(-c2ccccc2)cc2ccccn12	6.6*	-30	-16	-1	1	1
Nc1ccccc1Sc1ccc(C(=O)c2ccccc2C(=O)O)cc1[N+](=O)[O-]	2	-22	2	1	2	-4
